Results from ChEMBL document CHEMBL1123836, “Synthesis and antiviral activity of 9-[4-hydroxy-3-(hydroxymethyl)but-1-yl]purines” (J Med Chem, 1987).

Tests used:
Vero [1] = test: Compound was tested for antiviral activity against Herpes Simplex virus Type-2(MS) in vero cells; format: functional, cell-based; settings: Chlorocebus sabaeus
In short: (§1)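 Plaque reduction in Vero cell monolayers infected with about 50 PFU of HSV-1 or HSV-2. A concentration range of compound was included in an agarose overlay and kept present throughout. Plaques were counted 3 days post-infection. IC50 is the concentration giving a plaque count 50% of untreated controls. Stocks were 10 mg/mL in Me2SO, diluted in test medium.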

Vero [2] = test: Compound was tested for antiviral activity against Herpes Simplex virus Type-1(HFEM) in vero cells; format: functional, cell-based; settings: Chlorocebus sabaeus; in short: as §1
MRC5 [3] = test: Compound was tested for antiviral activity against Herpes Simplex virus Type-1(HFEM) in human lung fibroblasts (MRC-5); format: functional
In short: (§2)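 Virus yield reduction in MRC-5 cells infected at a multiplicity of about 1 PFU/cell. A concentration range of compound was added in culture medium after virus adsorption and kept present throughout. Supernatants were harvested 24 h post-infection and titrated on Vero cells. IC90 is the concentration reducing infectious yield by 90% versus untreated controls.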

MRC5 [4] = test: Compound was tested for antiviral activity against Herpes Simplex virus Type-2(MS) in human lung fibroblasts (MRC-5); format: functional; in short: as §2
MRC5 [5] = test: Compound was tested for antiviral activity against Herpes Simplex virus Type-2(20605) in human lung fibroblasts (MRC-5); format: functional; in short: as §2
MRC5 [6] = test: Compound was tested for antiviral activity against Herpes Simplexin human lung fibroblasts (MRC-5)in vero cells; format: functional
MRC5 [7] = test: Compound was tested for antiviral activity against Herpes Simplex virus Type-1(18189) in human lung fibroblasts (MRC-5); format: functional; in short: as §2
MRC5 [8] = test: Compound was tested for antiviral activity against Herpes Simplex virus Type-2(21929) in human lung fibroblasts (MRC-5); format: functional; in short: as §2
MRC5 [9] = test: Compound was tested for antiviral activity against Herpes Simplex virus Type-1(19407) in human lung fibroblasts (MRC-5); format: functional; in short: as §2
MRC5 [10] = test: Compound was tested for antiviral activity against Herpes Simplex virus Type-1(20132) in human lung fibroblasts (MRC-5); format: functional; in short: as §2
MRC5 [11] = test: compound was tested for antiviral activity against Herpes Simplex virus Type-2(20605) in human lung fibroblasts (MRC-5); format: functional; in short: as §2
MRC5 [12] = test: compound was tested for antiviral activity against Herpes Simplex virus Type-1(20132) in human lung fibroblasts (MRC-5); format: functional; in short: as §2
MRC5 [13] = test: compound was tested for antiviral activity against Herpes Simplex virus Type-1(18189) in human lung fibroblasts (MRC-5); format: functional; in short: as §2
MRC5 [14] = test: compound was tested for antiviral activity against Herpes Simplex virus Type-1(19407) in human lung fibroblasts (MRC-5); format: functional; in short: as §2
MRC5 [15] = test: compound was tested for antiviral activity against Herpes Simplex virus Type-1(HFEM) in human lung fibroblasts (MRC-5); format: functional; in short: as §2
MRC5 [16] = test: compound was tested for antiviral activity against Herpes Simplex virus Type-2(17409) in human lung fibroblasts (MRC-5); format: functional; in short: as §2
MRC5 [17] = test: compound was tested for antiviral activity against Herpes Simplex virus Type-2(21929) in human lung fibroblasts (MRC-5); format: functional; in short: as §2
MRC5 [18] = test: compound was tested for antiviral activity against Herpes Simplex virus Type-2(MS) in human lung fibroblasts (MRC-5); format: functional; in short: as §2

Row | SMILES | IC50 (Vero [1]) [nM] | IC50 (Vero [2]) [nM] | other results
1 | CCCCCOC(=O)CC(CO)CCn1cnc2c(O)nc(N)nc21 (configuration not stated) | 15000 | 6000 | 
2 | COc1nc(N)nc2c1ncn2CCC(CO)CO | 236000 | > 250000 | 
3 | Nc1nc(O)c2ncn(CCC(CC(=O)O)CC(=O)O)c2n1 | 10000 | 5800 | 
4 | COC(=O)CC(CO)CCn1cnc2c(O)nc(N)nc21 (configuration not stated) | 31000 | 81000 | 
5 | CCCCCCCCCCCCCCCOC(=O)CC(CO)CCn1cnc2c(O)nc(N)nc21 (configuration not stated) | 128000 | 33000 | 
6 | CCCCCOC(=O)CC(CCn1cnc2c(O)nc(N)nc21)CC(=O)OCCCCC | 3600 | 4200 | 
7 | Nc1nc2c(ncn2COCCO)c(=O)[nH]1 [ACYCLOVIR] | 2500 | 3800 | IC90 (MRC5 [3]): 4800 nM; IC90 (MRC5 [4]): 1200 nM; IC90 (MRC5 [5]): 300 nM; IC90 (MRC5 [6]): 700 nM; IC90 (MRC5 [7]): 700 nM; IC90 (MRC5 [8]): 900 nM; IC90 (MRC5 [9]): 1400 nM; IC90 (MRC5 [10]): 900 nM
8 | Nc1nc(O)c2ncn(CCC(CO)CO)c2n1 [PENCICLOVIR] | 6400 | 6400 | IC90 (MRC5 [11]): 800 nM; IC90 (MRC5 [12]): 600 nM; IC90 (MRC5 [13]): 500 nM; IC90 (MRC5 [14]): 600 nM; IC90 (MRC5 [15]): 1300 nM; IC90 (MRC5 [16]): 900 nM; IC90 (MRC5 [17]): 900 nM; IC90 (MRC5 [18]): 1100 nM
